Measured values reported in ChEMBL document CHEMBL4184225, “Discovery of selective 2,4-diaminoquinazoline toll-like receptor 7 (TLR 7) agonists” (Bioorg Med Chem Lett, 2018).

Tests used:
[1] = target: T1, Toll-like receptor 7 (Homo sapiens) (UniProt Q9NYK1); assay: Agonist activity at human TLR7 expressed in HEK293 cells assessed as induction of receptor activation incubated for 6 hrs by NF-kappaB-luciferase reporter gene assay; type: cell-based
T1 sequence (whole entry): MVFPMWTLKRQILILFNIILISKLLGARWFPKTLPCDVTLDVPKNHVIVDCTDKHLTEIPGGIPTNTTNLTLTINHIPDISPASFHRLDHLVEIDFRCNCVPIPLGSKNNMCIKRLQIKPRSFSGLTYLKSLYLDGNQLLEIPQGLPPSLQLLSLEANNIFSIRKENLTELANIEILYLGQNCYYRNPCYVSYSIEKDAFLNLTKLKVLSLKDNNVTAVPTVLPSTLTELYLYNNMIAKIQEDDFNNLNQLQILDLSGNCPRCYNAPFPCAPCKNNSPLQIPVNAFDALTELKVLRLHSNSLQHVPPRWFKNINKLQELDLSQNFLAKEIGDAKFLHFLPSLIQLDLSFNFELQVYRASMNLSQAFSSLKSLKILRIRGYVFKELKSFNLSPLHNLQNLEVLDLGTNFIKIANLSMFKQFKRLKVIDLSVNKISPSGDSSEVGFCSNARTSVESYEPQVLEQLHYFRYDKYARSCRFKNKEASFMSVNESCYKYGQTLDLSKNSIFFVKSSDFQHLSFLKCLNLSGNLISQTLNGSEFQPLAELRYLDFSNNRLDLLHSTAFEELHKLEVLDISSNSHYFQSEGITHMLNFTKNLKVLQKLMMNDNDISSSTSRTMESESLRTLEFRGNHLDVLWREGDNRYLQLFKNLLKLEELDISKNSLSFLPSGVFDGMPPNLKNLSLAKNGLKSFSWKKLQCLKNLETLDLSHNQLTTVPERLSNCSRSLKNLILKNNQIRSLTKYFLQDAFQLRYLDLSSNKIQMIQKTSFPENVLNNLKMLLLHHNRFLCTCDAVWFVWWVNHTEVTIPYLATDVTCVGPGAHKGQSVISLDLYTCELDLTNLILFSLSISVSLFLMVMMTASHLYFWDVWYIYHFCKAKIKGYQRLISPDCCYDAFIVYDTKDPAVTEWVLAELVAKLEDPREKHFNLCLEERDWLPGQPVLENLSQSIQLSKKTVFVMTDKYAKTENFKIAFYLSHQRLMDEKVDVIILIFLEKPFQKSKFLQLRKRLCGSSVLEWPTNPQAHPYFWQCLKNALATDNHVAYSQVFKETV
Summary of the method: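 HEK293 cells transiently transfected overnight with CMV-TLR7 (wild type or dLRR2 mutant) plus NFκB-luc plasmids. Seeded at 1.67 x 10^5 cells/mL onto compound in 4% DMSO (stock), 6 h at 37°C, 5% CO2, luciferase readout. Quadruplicate dose-response. LEC is the concentration giving an effect at least two-fold above assay SD. Values averaged over independent experiments where repeated.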

[2] = Metabolic stability in mouse liver microsomes assessed as drug metabolism after 15 mins at 1 uM; type: ADME, microsome; conditions: read-out: Drug metabolism
Summary of the method: (§1)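 Compound at 1µM incubated with liver microsomes of the stated species. Percent of compound metabolized after 15 min.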

[3] = Metabolic stability in human liver microsomes assessed as drug metabolism after 15 mins at 1 uM; type: ADME, microsome; conditions: read-out: Drug metabolism; summary of the method: as §1
[4] = Cytotoxic activity against HEK293 cells assessed as reduction in cell viability incubated for 6 hrs; type: cell-based; conditions: human
Summary of the method: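 HEK293 cells transfected with the CMV-TLR7 construct alone, treated with a compound dilution series for 6 h at 37°C, 5% CO₂. Viability read by ATP luminescence. Reported as CC50.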

Cytochrome P450 2C9 = Cytochrome P450 2C9 (Homo sapiens, UniProt P11712); assay: Inhibition of CYP2C9 (unknown origin); type: ADME
Chain of Cytochrome P450 2C9 (P11712 whole entry): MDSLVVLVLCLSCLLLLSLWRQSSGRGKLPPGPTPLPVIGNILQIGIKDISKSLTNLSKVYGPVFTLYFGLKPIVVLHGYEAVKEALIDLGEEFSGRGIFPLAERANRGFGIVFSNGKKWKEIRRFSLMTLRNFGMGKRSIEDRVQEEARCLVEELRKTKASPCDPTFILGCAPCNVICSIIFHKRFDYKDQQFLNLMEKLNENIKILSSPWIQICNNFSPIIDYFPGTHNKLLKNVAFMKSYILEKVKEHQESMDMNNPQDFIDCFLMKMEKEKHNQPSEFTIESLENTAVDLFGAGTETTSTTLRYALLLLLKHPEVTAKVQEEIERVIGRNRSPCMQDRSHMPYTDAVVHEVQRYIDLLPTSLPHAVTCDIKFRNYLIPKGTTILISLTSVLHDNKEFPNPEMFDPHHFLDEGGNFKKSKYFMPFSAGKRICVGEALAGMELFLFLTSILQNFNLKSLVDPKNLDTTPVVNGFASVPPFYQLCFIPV

Cytochrome P450 2C19 = Cytochrome P450 2C19 (Homo sapiens, UniProt P33261); assay: Inhibition of CYP2C19 (unknown origin); type: ADME
Chain of Cytochrome P450 2C19 (P33261 whole entry): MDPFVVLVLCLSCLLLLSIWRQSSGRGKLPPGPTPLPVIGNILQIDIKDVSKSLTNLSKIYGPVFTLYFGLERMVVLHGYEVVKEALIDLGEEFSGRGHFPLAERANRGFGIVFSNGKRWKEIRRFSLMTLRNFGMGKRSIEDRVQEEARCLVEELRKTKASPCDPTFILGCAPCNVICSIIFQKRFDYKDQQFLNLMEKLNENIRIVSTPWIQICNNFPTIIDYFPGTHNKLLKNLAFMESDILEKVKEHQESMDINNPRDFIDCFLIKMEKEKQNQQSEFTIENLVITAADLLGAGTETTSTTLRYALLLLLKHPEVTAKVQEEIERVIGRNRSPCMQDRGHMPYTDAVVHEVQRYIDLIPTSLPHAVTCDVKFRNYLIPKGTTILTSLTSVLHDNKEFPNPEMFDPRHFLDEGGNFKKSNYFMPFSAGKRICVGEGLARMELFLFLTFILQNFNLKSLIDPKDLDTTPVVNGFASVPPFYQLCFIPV

Toll-like receptor 8 = target: T2, Toll-like receptor 8 (Homo sapiens, UniProt Q9NR97); assay: Agonist activity at human TLR8 expressed in HEK293 cells assessed as induction of receptor activation incubated for 6 hrs by NF-kappaB-luciferase reporter gene assay; type: cell-based; conditions: hek293, 6 h
T2 sequence (Q9NR97 whole entry): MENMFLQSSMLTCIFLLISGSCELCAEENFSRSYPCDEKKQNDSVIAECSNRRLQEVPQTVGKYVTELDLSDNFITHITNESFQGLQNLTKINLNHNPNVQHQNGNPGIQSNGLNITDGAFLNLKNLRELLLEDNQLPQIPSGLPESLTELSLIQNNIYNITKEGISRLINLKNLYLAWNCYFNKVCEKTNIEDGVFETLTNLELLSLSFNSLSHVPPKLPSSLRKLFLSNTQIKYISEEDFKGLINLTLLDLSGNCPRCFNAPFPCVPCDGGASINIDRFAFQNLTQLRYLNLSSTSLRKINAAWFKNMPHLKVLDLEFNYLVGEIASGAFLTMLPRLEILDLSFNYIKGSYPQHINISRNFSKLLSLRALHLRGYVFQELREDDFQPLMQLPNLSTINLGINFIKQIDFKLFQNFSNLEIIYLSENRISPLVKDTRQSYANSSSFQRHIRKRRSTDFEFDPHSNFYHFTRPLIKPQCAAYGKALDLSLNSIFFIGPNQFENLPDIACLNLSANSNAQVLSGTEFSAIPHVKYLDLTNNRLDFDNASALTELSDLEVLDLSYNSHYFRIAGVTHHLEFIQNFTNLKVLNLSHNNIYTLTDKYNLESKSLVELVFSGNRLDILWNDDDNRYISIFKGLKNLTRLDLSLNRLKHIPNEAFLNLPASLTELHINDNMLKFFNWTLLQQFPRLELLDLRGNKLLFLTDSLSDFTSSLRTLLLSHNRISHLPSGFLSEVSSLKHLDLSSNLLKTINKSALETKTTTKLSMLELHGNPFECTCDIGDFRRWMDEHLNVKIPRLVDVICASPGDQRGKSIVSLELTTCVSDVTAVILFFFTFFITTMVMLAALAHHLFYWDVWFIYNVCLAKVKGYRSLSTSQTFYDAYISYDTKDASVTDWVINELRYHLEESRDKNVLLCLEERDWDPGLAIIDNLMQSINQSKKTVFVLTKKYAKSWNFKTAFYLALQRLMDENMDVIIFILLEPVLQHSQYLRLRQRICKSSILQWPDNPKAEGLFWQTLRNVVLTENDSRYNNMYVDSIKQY
Summary of the method: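 HEK293 cells transiently transfected overnight at 37°C with CMV-TLR8 plasmid (wild type or dLRR2 mutant) plus NFκB-luc reporter, then exposed to compound for 6 h at 37°C, 5% CO₂. Luciferase read-out. Quadruplicate dose-response. LEC is the concentration giving an effect at least two-fold above the assay SD, averaged over two or more independent experiments.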

Row | SMILES | MEC [1] | metabolised at 0.25 h, 1 µM [2] | metabolised at 0.25 h, 1 µM [3] | CC50 at 6 h [4] | IC50 (Cytochrome P450 2C9) | IC50 (Cytochrome P450 2C19) | MEC (Toll-like receptor 8)
1 | CCCCNc1nc(N)nc2cccc(OCc3nccc(OC)c3OC)c12 | 0.03 µM | 98% | 37% | 16 µM | > 10 µM | > 10 µM | > 25 µM
2 | CCCCNc1nc(N)nc2cccc(C(=O)N[C@H](C)c3ccccc3)c12 | 2.29 µM | 75% | 32% | > 25 µM | > 10 µM | > 10 µM | > 25 µM
3 | CCCCNc1nc(N)nc2cccc(OCc3cccnc3)c12 | 0.03 µM | 99% | 44% | > 25 µM | > 10 µM | > 10 µM | 0.53 µM
4 | CCCCNc1nc(N)nc2cccc(OCc3ccc(CO)cc3OC)c12 | 0.03 µM | 98% | 43% | 16 µM | 5 µM | > 10 µM | > 25 µM
5 | CCCCNc1nc(N)nc2cccc(C(=O)N(C)Cc3ccccc3)c12 | 0.53 µM | 99% | 98% | > 25 µM | > 10 µM | > 10 µM | > 25 µM
6 | CCCCNc1nc(N)nc2cccc(OCc3ccccc3OC)c12 | 0.27 µM | 98% | 48% | > 25 µM | > 10 µM | > 10 µM | > 25 µM
7 | CCCCNc1nc(N)nc2cccc(C(=O)NC)c12 | 0.35 µM | 90% | 23% | > 25 µM | 8 µM | > 10 µM | 0.39 µM
8 | CCCCNc1nc(N)nc2cccc(OCc3ccccn3)c12 | 0.49 µM | 99% | 60% | > 25 µM | > 10 µM | > 10 µM | 18.5 µM
9 | CCCCNc1nc(N)nc2cccc(C(=O)NC(C)C)c12 | 2.05 µM | 45% | 14% | > 25 µM | > 10 µM | > 10 µM | 15.55 µM
10 | CCCCNc1nc(N)nc2ccccc12 | 0.17 µM |  | 90% | 18 to 25 µM |  |  | 0.07 µM
11 | CCCCNc1nc(N)nc2cccc(C(=O)N[C@@H](C)c3ccccc3)c12 | 0.09 µM | 68% | 31% | > 25 µM | > 10 µM | > 10 µM | > 25 µM
12 | CCCCNc1nc(N)nc2cccc(OCc3ccccc3)c12 | 0.16 µM | 97% | 11% | 10 µM | > 10 µM | > 10 µM | 1.66 µM
13 | CCCCNc1nc(N)nc2cccc(C(=O)NCc3ccccc3)c12 | 0.06 µM | 92% | 28% | > 25 µM | > 10 µM | > 10 µM | 1.6 µM
